Experiments:
[1] = Disruption of PP1 holoenzyme (unknown origin) interaction with protein inhibitor 2 assessed as increase in PP1 phosphatase activity by measuring increase in fluorescence using DiFMUP as substrate enzyme preincubated with I2 for ten mins followed by compound treatment for 20 mins followed by substrate addition by fluorescence based analysis; parameters: species or system Homo sapiens
Homo sapiens = species: Homo sapiens; experiment: Binding affinity to PP1 (unknown origin) assessed as change in entropy at compound to protein molar ratio of 1:1 by isothermal titration calorimetry assay
Method in brief: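 PP1 dialyzed into 20 mM TrisCl pH 7.4, 200 mM NaCl, 1 mM TCEP, precipitate removed, 19.16 μM (0.72 mg/ml) in the cell. Compound 500 μM in last dialysis buffer, injected 1.8 μl every 2 min at 25°C. Data corrected for dilution heat and fitted for stoichiometry, Kd, ΔH, ΔS.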

[2] = Binding affinity to PP1 (unknown origin) assessed as dissociation constant at compound to protein molar ratio of 1:1 by isothermal titration calorimetry assay; parameters: species or system Homo sapiens
Method in brief: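 PP1 dialysed into 20 mM TrisCl pH 7.4, 200 mM NaCl, 1 mM TCEP; precipitate removed, protein concentrated to 19.16 μM (0.72 mg/ml) in cell. Peptide dissolved in final dialysis buffer (also the reference), 500 μM in syringe, 1.8 μl injections every 2 min at 25°C. Data corrected for dilution heat and fitted for Kd and stoichiometry.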

[3] = Binding affinity to PP1 (unknown origin) assessed as binding to RVxF binding site of PP1 by competing with PDP incubated for 60 mins in presence of biotin-PDP2 by ALPHA assay; parameters: species or system Homo sapiens
Method in brief: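 His-tagged PP1 200 nM with biotin-PDP2 67 nM in 50 mM TrisCl pH 7.5, 150 mM NaCl, 0.05% Tween 20, 1 mM MnCl2, 0.1% BSA; serial dilutions starting from 10 mM, 60 min rt; then streptavidin-donor and anti-His-acceptor beads at 5 μg/ml final, 90 min rt in dark; excitation 680 nm, emission 570 nm. Non-specific control used 22 nM GST(His-Biotin) instead.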

In the case of CC(C)[C@H](NC(=O)[C@H](CCCNC(=N)N)NC(=O)[C@@H](N)CCCCN)C(=O)N[C@@H](Cc1cnc[nH]1)C(=O)N[C@@H](Cc1ccccc1)C(N)=O, the EC50 [1] is reported as 600 nM, the deltaS (Homo sapiens) is reported as 3.94 cal/mol/deg and the Kd [2] is reported as 2100 nM. For the same compound, the IC50 [3] was 124000 nM.

From ChEMBL document CHEMBL5120861, “Short peptide pharmacophores developed from protein phosphatase-1 disrupting peptides (PDPs)” (Bioorg Med Chem, 2022)
